Series [1] addresses T1, Mu-type opioid receptor (Homo sapiens, UniProt P35372). The series can be described thus: Agonist activity at human mu opioid receptor expressed in HEK293 assessed as inhibition forskolin-induced cAMP accumulation at 0.00001 to 100 uM after 15 mins by EIA relative to control. In kind it is functional, cell-based. The gist of the method: (§1)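 Whole HEK-293 cells stably expressing human KOR or MOR, in serum-free medium with 0.5 mM IBMX. Cells exposed 15 min at 37°C to 10 µM forskolin, with or without test agent. KOR co-treatment run: U50,488 1 pM–100 µM with or without 1 µM test agent. cAMP measured by enzyme immunoassay.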
(cAMP levels reflect the balance of adenylyl cyclase and phosphodiesterase activity.)

Series [2] deals with T2, Kappa-type opioid receptor (Homo sapiens, UniProt P41145). The series can be described thus: Displacement of [3H]U69,593 from human kappa opioid receptor expressed in HEK293 cell membranes after 2 hrs by liquid scintillation spectrometry. In short, it runs like this: (§2)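 Membranes from HEK-293 cells stably expressing human opioid receptors. Radioligands: [3H]DAMGO for MOR, [3H]diprenorphine for DOR, [3H]U69,593 for KOR. Competitor range 10^-12–10^-4 M, 120 min at 25°C, Tris-HCl buffer with 0.3% BSA. Unlabelled ligands defined nonspecific binding. Bound label collected on 0.3% polyethylenimine-presoaked filters and counted by liquid scintillation. Ki from IC50 via Cheng-Prusoff.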
T2 sequence (P41145 whole entry): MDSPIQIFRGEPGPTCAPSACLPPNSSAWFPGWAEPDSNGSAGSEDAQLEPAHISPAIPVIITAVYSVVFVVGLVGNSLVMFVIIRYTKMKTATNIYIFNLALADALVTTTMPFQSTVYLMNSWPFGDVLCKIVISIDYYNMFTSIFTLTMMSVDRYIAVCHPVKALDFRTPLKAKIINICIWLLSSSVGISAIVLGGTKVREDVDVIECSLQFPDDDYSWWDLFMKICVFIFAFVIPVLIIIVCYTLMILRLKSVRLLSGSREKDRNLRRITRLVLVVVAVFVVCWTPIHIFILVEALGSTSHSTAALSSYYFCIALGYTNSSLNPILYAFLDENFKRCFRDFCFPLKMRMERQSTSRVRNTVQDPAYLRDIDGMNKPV
On the technique in general: In a radioligand displacement assay an active substance lowers the binding of a labelled ligand.

Series [3] can be described thus: Drug metabolism in mouse serum assessed as compound hydrolysis after 4 hrs by RP-HPLC analysis. Particulars: read-out: Drug metabolism. The format is ADME, cell-free. The gist of the method:
(§3)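 Peptides incubated in mouse serum at 37°C for up to 4 h and sampled over time. Enzymatic activity stopped with cold acetonitrile, then centrifuged. Intact peptide in the supernatant quantified by reversed-phase HPLC, with ESI-MS analysis.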

The target of series [4] is T1, Mu-type opioid receptor. The experiment in a line: Agonist activity at human mu opioid receptor expressed in HEK293 assessed as inhibition forskolin-induced cAMP accumulation after 15 mins by EIA. In kind it is functional, cell-based. In short, it runs like this: as §1
Series [5] addresses Delta-type opioid receptor (Homo sapiens, UniProt P41143). The experiment in a line: Displacement of [3H]diprenorphine from human delta opioid receptor expressed in HEK293 cell membranes after 2 hrs by liquid scintillation spectrometry.
Series [6] deals with T1, Mu-type opioid receptor. The experiment in a line: Displacement of [3H]DAMGO from human mu opioid receptor expressed in HEK293 cell membranes after 2 hrs by liquid scintillation spectrometry. The gist of the method: as §2
Series [7] addresses T2, Kappa-type opioid receptor. The series can be described thus: Agonist activity at human kappa opioid receptor expressed in HEK293 assessed as inhibition forskolin-induced cAMP accumulation at 1 uM after 15 mins in presence of U50,488 by EIA. The format is functional, cell-based. The gist of the method: as §1
Series [8] has as its system Mus musculus. The series can be described thus: Antinociceptive activity in CD1 mouse assessed as increase in latency to response at 20 mg/kg, ip measured at 15 mins post dose in presence of KOR antagonist nor-BNI by tail immersion test. The format is functional, organism-based. In short, it runs like this:
(§4)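 Mouse warm-water tail immersion at 52 ± 0.5 °C. Control withdrawal latency recorded before dosing; only mice responding within 5 s were used. Vehicle or compound given ip at 10 or 20 mg/kg. Where stated, norBNI 10 mg/kg given 30 min before compound. Test latency taken with 10 s cutoff. MPE% = 100 × (TL − CL)/(10 − CL); n = 6.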

For series [9], the target named is T2, Kappa-type opioid receptor. The experiment in a line: Agonist activity at human kappa opioid receptor expressed in HEK293 assessed as inhibition forskolin-induced cAMP accumulation after 15 mins by EIA. The format is functional, cell-based. The gist of the method:
as §1

For series [10], the system named is Mus musculus. The experiment in a line: Antinociceptive activity in CD1 mouse assessed as increase in latency to response at 20 mg/kg, ip measured at 30 mins post dose by tail immersion test relative to control. In kind it is functional. The gist of the method:
as §4

The target of series [11] is T2, Kappa-type opioid receptor. The series can be described thus: Agonist activity at human kappa opioid receptor expressed in HEK293 assessed as inhibition forskolin-induced cAMP accumulation at 0.00001 to 100 uM after 15 mins by cAMP EIA relative to control. In kind it is functional, cell-based. In short, it runs like this: as §1
The subject of series [12] is Mus musculus. The experiment in a line: Antinociceptive activity in CD1 mouse assessed as increase in latency to response at 10 mg/kg, ip measured at 15 mins post dose by tail immersion test. In kind it is functional, organism-based. In short, it runs like this:
as §4

Series [13] can be described thus: Drug metabolism in mouse serum assessed as compound hydrolysis after 1 hr by RP-HPLC analysis. The format is ADME, cell-free. The conditions noted are these: read-out: Drug metabolism. In short, it runs like this: as §3
Series [14] relates to Mus musculus. The series can be described thus: Antinociceptive activity in CD1 mouse assessed as increase in latency to response at 20 mg/kg, ip measured at 15 mins post dose by tail immersion test relative to control. The format is functional. The gist of the method:
as §4

Calls of active or inactive are those of the source. Some results are limits rather than exact numbers.

T1 sequence (P35372 whole entry): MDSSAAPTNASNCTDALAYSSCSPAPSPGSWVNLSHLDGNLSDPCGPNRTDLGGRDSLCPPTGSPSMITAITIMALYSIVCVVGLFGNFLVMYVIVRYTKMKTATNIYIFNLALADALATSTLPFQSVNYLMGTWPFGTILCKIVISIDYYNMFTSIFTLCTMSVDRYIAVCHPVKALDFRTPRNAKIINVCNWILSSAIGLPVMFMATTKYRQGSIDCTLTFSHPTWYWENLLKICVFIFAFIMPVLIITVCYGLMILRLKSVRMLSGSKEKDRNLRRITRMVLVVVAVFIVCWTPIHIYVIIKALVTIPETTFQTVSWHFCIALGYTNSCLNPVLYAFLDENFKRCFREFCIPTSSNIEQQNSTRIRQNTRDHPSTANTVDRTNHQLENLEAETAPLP
Sequence of Delta-type opioid receptor (P41143 whole entry): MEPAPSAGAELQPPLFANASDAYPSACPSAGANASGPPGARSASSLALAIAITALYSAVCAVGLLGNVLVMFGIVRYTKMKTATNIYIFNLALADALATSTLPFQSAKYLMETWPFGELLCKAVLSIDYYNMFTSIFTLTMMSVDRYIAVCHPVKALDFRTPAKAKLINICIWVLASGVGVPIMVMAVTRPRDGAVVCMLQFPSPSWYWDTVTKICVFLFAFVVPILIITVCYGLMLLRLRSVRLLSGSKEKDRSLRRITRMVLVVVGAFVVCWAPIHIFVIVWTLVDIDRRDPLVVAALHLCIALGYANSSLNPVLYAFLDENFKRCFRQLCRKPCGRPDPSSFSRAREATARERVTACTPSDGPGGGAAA

For the compound `NC(=O)[C@H](Cc1ccccc1)NC(=O)[C@@H](Cc1c[nH]c2ccccc12)N1C(=O)O[C@H](CNC(=O)[C@@H](N)Cc2ccc(O)cc2)C1=O`, the maximal response (Emax) on Mu-type opioid receptor [1] worked out at 50%. Further, the inhibition constant Ki in series [2] is > 100 µM; in [5], > 100 µM; at Mu-type opioid receptor [6], 0.24 µM. For the same compound, in series [3], the metabolised at 4 h was < 10%. Further, the IC50 on Mu-type opioid receptor [4] worked out at 0.016 nM.

Turning to `NC(=O)[C@H](Cc1ccccc1)NC(=O)[C@H](Cc1c[nH]c2ccccc12)N1C(=O)O[C@@H](CNC(=O)[C@@H](N)Cc2ccc(O)cc2)C1=O`, in [7], the inhibition worked out at 40%. For the same compound, the result in the series on Mus musculus [8] was inactive. Besides, the IC50 in series [9] is 0.00022 µM. Also, the results for the Ki (in series [2]; in series [5]; on Mu-type opioid receptor [6]) were 0.0098 µM, > 100 µM and > 100 µM, respectively. Also, the MPE with Mus musculus [10] is recorded as 42%; in the series on Mus musculus [14], 60%. Moreover, in [11], the Emax was 40%. Besides, the outcome with Mus musculus [12] was Active. Further, the metabolised at 1 h in series [13] was < 5%.

For the compound `NC(=O)[C@H](Cc1ccccc1)NC(=O)[C@@H](Cc1c[nH]c2ccccc12)N1C(=O)O[C@@H](CNC(=O)[C@@H](N)Cc2ccc(O)cc2)C1=O`, the inhibition constant (Ki) (in [2]; in series [5]; on Mu-type opioid receptor [6]) was > 100 µM throughout.

With `NC(=O)[C@H](Cc1ccccc1)NC(=O)[C@H](Cc1c[nH]c2ccccc12)N1C(=O)O[C@H](CNC(=O)[C@@H](N)Cc2ccc(O)cc2)C1=O`, the inhibitory constant (Ki) (in [2]; in series [5]; at Mu-type opioid receptor [6]) was > 100 µM throughout.

Take `N[C@@H](Cc1ccc(O)cc1)C(=O)N1CCC[C@H]1C(=O)N[C@@H](Cc1c[nH]c2ccccc12)C(=O)N[C@@H](Cc1ccccc1)C(=O)O`: at Mu-type opioid receptor [1], the Emax was found to be 53%.

The Emax is the size of the effect at its maximum, as opposed to the concentration needed. By Ki is commonly meant the dissociation constant of the complex between target and ligand, obtained from inhibition or displacement. A higher Ki goes with lower affinity. By IC50 is commonly meant the midpoint of a concentration-inhibition curve. Broadly, the inhibition is the change of the read-out against control, counted positive when it falls.

These data come from ChEMBL document CHEMBL4145618, “Constraining Endomorphin-1 by β,α-Hybrid Dipeptide/Heterocycle Scaffolds: Identification of a Novel κ-Opioid Receptor Selective Partial Agonist” (J Med Chem, 2018).
